Compound activity deposited in PubChem BioAssay by several laboratories.
A selection: hits, their analogues and other compounds. The true share with any hit is near 2%.
MIN6 prolif: induces beta-cell replication in MIN6 cells; 330,000 compounds, 0.29% hits; proliferation, % at 10 µM; MIN6 cells proliferation, ATPlite luminescence, 48 h; cells starved in 0.2% serum; 100% = growth in 10% serum;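 active means compounds whose signal lies at least 3.5 SD above the mean of all wells on their plate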
IMP-1 inh: blocks Pseudomonas aeruginosa IMP-1 metallo-beta-lactamase; purified IMP-1, nitrocefin hydrolysis, epi-absorbance fluorescence; inhibition, % at 5.6 µM; 290,000 compounds, 0.45% hits; AID 1556;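 active means inhibition above the mean plus 3 SD of all compounds in the same screening run, cut at about 4.5% in these data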
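Material – recombinant IMP-1 enzyme, purified · Amount – IMP-1 0.2 nM before substrate addition · Medium – HEPES buffer pH 7.1 with ZnSO4 and Brij 35 · Timing – 25 °C, 15 min preincubation, 25 min reaction · Measured by – plate fluorescence quenching by hydrolysis product, ex 480/em 530 nm · Read-out – percent enzyme inhibition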
PvdQ inh: P. aeruginosa PvdQ acylase inhibition; inhibition, % at 10 µM; purified PvdQ acylase, fluorescence plate reader; 340,000 compounds, 0.063% hits; AID 488965; in the data active means inhibition above about 30%, passing the limit was not always enough
ATG4B inhibitor: ATG4B (human) cysteine protease inhibition | inhibition, % at 8.33 µM | ATG4B cleavage of LC3-PLA2, NBD-HPC fluorescence, 1 h | 340,000 compounds, 0.51% hits; in the data active means inhibition above about 40%
VIM-2 inhibitor: inhibitors of Pseudomonas aeruginosa VIM-2 metallo-beta-lactamase. inhibition, % at 5.6 µM. purified VIM-2, nitrocefin hydrolysis, epi-absorbance fluorescence. AID 1527. 290,000 compounds, 0.89% hits;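 active means inhibition above the mean of all tested compounds plus 3 SD, cutoff set per screening run, cut at about 7.5% in these data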;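 further: red hydrolysis product quenches plate fluorescence so inhibitors raise well fluorescence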
HKDC1 inhibitor: inhibitors of human hexokinase HKDC1 | Q2TB90 | recombinant HKDC1, G6PDH/diaphorase resazurin coupled fluorescence | inhibition, % at 20 µM | 340,000 compounds, 0.16% hits | AID 493160;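 active means inhibition above about 35% when tested at 20 µM, limit read from the data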
Target sequence (Q2TB90 whole entry, looked up): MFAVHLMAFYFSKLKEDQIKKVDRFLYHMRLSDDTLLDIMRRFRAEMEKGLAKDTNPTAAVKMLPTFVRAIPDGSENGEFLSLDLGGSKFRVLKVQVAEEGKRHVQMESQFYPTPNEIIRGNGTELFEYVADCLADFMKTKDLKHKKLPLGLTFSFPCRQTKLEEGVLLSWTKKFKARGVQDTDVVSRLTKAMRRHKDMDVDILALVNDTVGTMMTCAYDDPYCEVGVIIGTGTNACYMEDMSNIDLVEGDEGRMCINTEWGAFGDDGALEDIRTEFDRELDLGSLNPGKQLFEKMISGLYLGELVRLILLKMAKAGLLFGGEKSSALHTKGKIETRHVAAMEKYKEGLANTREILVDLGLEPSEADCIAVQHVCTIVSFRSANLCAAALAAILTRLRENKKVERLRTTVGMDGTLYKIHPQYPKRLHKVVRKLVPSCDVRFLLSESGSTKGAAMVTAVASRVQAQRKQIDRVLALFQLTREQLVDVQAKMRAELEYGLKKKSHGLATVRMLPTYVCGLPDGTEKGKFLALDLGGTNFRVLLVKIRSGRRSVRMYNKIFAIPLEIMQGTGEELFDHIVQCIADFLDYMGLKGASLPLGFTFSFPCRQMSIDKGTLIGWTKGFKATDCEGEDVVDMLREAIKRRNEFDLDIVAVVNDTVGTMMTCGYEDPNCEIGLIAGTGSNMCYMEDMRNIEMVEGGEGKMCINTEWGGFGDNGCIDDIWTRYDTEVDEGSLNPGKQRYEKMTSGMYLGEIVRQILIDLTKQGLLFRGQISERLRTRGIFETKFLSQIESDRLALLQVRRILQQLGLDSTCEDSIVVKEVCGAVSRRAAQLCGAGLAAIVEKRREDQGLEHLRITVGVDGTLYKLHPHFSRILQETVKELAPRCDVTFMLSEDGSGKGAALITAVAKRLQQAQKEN
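Material – in-house recombinant HK5 (HKDC1) enzyme · Quantity – HKDC1 at 5 µg/mL · Buffer or medium – pH 8.0 Tris buffer with 10 mM MgCl2 · Reagent – glucose with 1 mM ATP · Dosing – single 20 µM dose · Times – reaction time 90 min, room temperature, protected from light · Technique – resorufin fluorescence at 613 nm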
Of the large screens only hits and unclear results are named; the others gave an inactive call.

NC(=O)C(c1ccccc1)c1ncc(C(F)(F)F)cc1Cl (stereo not drawn)	none
O=C(c1cnc2n(c1=O)CCS2)N1CCN(C(c2ccccc2)c2ccc(Cl)cc2)CC1 (stereo not drawn)	IMP-1 inh 5.9
COC(=O)c1c(/N=C/N(C)C)sc2c1CCN(c1ncc(C(F)(F)F)cc1Cl)C2	IMP-1 inh 5.0
COc1ccc2c(c1OC)C(=O)OC2C1c2c(cc3c(c2OC)OCO3)CCN1C (stereo not drawn)	none
CN(CC(=O)NCc1ccccc1)Cc1cccc(F)c1	IMP-1 inh 5.6 (no result: MIN6 prolif)
O=C(OCc1ccc(F)cc1)c1cc2ccccc2cc1O	none
Nc1cccc2c1C(=O)N(C(=O)c1ccc(Cl)c(S(=O)(=O)N3CCCCCC3)c1)C2=O	IMP-1 inh 4.8
Cc1cc(C)cc(N2CC(C)Cn3c2nc2c3c(=O)[nH]c(=O)n2C)c1 (stereo not drawn)	VIM-2 inhibitor 8.6
Cc1ccc(S(=O)(=O)N/N=C/c2ccccc2F)cc1[N+](=O)[O-]	IMP-1 inh 5.9
CN(Cc1nccn1C)C(=O)c1cc(COc2ccc3ncccc3c2)on1	VIM-2 inhibitor 10.0
CCOc1ccc(NC(=O)CN2CCC(n3cnc4cc(F)ccc43)CC2)cc1	none
CN(C)c1ccc(/C=C/c2ccncc2)cc1	IMP-1 inh 6.3 (no result: MIN6 prolif)
O=C(COC(=O)COc1ccc2c(c1)CCC2)Nc1ccccc1	none (no result: IMP-1 inh, VIM-2 inhibitor)
CCOC(=O)N1CCN(C(=O)c2ccc3c(SCC(=O)O)c4c(nc3c2)CCCC4)CC1	none
Cc1c(Cl)c(-c2n[nH]c(=S)n2CC(C)C)nn1C	none
NS(=O)(=O)c1cccc(NC(=O)COC(=O)Cc2ccc(S(=O)(=O)N3CCCCC3)s2)c1	IMP-1 inh 5.6
CS(=O)(=O)N(CC(=O)Nc1cc(Cl)ccc1Cl)c1ccccc1	IMP-1 inh 4.6
CC(C)c1ccccc1NC(=O)COC(=O)CCN1C(=O)/C(=C\C=C\c2ccccc2)SC1=S	none
O=C(OCCNc1nc(-c2ccccc2)nc2ccccc12)c1ccncc1	VIM-2 inhibitor 9.6
CN(C)CCSc1nc(-c2ccccc2)nc2c1CCC2	VIM-2 inhibitor 9.8
O=C(Nc1cc(Cl)ccc1-n1cncn1)c1cc(F)c(F)c(F)c1F	none (no result: IMP-1 inh, VIM-2 inhibitor)
CC1CCCCN1CCNC(=O)c1cc2c(-c3ccccc3F)nn(C)c2s1 (stereo not drawn)	VIM-2 inhibitor 8.9
O=C1CCN(S(=O)(=O)c2ccccc2)N1	VIM-2 inhibitor 9.7
COc1ccccc1OCc1nc(C#N)c(NCCCn2ccnc2)o1	none
O=C(COc1cc2oc(=O)c3c(c2cc1Cl)CCC3)Nc1cccnc1	none
O=C(NCc1ccccn1)c1cc(Cl)ccc1OCc1ccccc1	none
Cc1cc(C)n2nc(C)c(Br)c2n1	none
O=c1cc(CN2CCN(Cc3ccccc3)CC2)c2cc3c(cc2o1)CCC3	VIM-2 inhibitor 7.7
CC1=CC(C)C(C(=O)O)C(C(=O)Nc2cccnc2)C1 (stereo not drawn)	none
CNC(=O)c1c(NC(=O)c2cccc(C)c2)sc2c1CCC2	IMP-1 inh 4.7
CCn1cc(C(=O)Nc2ccc(NC(=O)c3ccco3)cc2)c(=O)c2ccc(C)nc21	none
COC(=O)c1c(NC(=O)C(=O)N2CCOCC2)sc2c1CCC2	VIM-2 inhibitor 11
Cc1cc(C)c2c(CN3CCN(Cc4ccccc4)CC3)cc(=O)oc2c1C	VIM-2 inhibitor 9.8
Cc1nc(NCCN2CCOCC2)c2oc3ccccc3c2n1	none
CCN(c1ccc2c(c1)OCO2)S(=O)(=O)c1cc(Br)cc2c1N(C(C)=O)CC2	IMP-1 inh 7.4
CCCc1cc(=O)oc2cc(OCC(=O)Nc3ccc(S(N)(=O)=O)cc3)ccc12	IMP-1 inh 15
CNC(C)C#Cc1ccc2oc3cccc(OC)c3c(=O)c2c1 (stereo not drawn)	VIM-2 inhibitor 8.3
Cc1ccc(CC(=O)Nc2ccccc2N2CCOCC2)cc1C	IMP-1 inh 6.3
O=C(Cc1ccc(-c2ccccc2)cc1)Nc1ncccc1O	IMP-1 inh 33
CCN(CCS(=O)(=O)c1ccc(Cl)cc1)Cc1nc2ccccc2c(=O)[nH]1	none (no result: IMP-1 inh, VIM-2 inhibitor)
Cc1cc(C)c2c(c1)C1C=CCC1C(c1ccc(S(=O)(=O)N3CCOCC3)cc1)N2 (stereo not drawn)	IMP-1 inh 5.8
CC(/C=C1\SC(=S)N(CCCC(=O)Nc2ccc(C(=O)O)c(O)c2)C1=O)=C\c1ccccc1	ATG4B inhibitor 41 (no result: MIN6 prolif, PvdQ inh)
c1ccc(N2CCN(c3ncnc4c3oc3ccccc34)CC2)cc1	none
O=C(OC(C(=O)O)C(OC(=O)c1ccccc1)C(=O)NCc1ccccc1)c1ccccc1 (stereo not drawn)	IMP-1 inh 6.4
CC(C)Cc1nnc(NS(=O)(=O)Cc2ccccc2)s1	VIM-2 inhibitor 10
NC(=O)c1ccc(NC(=O)CCC(=O)c2cccs2)cc1	IMP-1 inh 5.0
Nc1c(C(=O)NCC2CCCO2)sc2nc3c(c(-c4ccco4)c12)CC/C3=C\c1ccco1 (stereo not drawn)	ATG4B inhibitor 49 (no result: MIN6 prolif)
Cc1cc(=O)oc2c(C)c(OCC(=O)NCCCN3CCCC3=O)ccc12	none
CCCCNC(=O)c1onc(CS(=O)(=O)c2ccccn2)c1C(=O)NCCCC	none (no result: IMP-1 inh, VIM-2 inhibitor)
O=C(O)C1C2C=CC(C2)C1C(=O)Nc1ccccc1Br (stereo not drawn)	IMP-1 inh 32
Cc1cccc(Cn2nc(C)c(NC(=O)c3ccc(F)cc3)c2C)c1	none
c1ccc(-c2nc(N3CCCCCC3)c3ccccc3n2)nc1	IMP-1 inh 5.8
O=C(Cc1ccccc1)Nc1nc(=O)c2ccccc2s1	VIM-2 inhibitor 11
Cc1ccc(NC(=O)CCCN2C(=O)/C(=C/C=C/c3ccccc3)SC2=S)cc1	IMP-1 inh 7.2
N#Cc1ccccc1Cn1c(=O)n(Cc2ccc(C(=O)NCc3ccco3)cc2)c(=O)c2sccc21	IMP-1 inh 7.0
CN(C)c1ccnc2sc3c(NCC(O)CO)ncnc3c12 (stereo not drawn)	VIM-2 inhibitor 8.3
O=C(Cn1cnc(S(=O)(=O)N2CCCC2)c1)Nc1cccc(F)c1	none
C/C(=N\NC(=O)c1ccccc1)c1ccc(-n2ccnc2)cc1	none
Cc1ccc(CS(=O)Cc2ccc(C(=O)NCc3ccccc3)o2)cc1 (stereo not drawn)	none
CN1CCN(S(=O)(=O)c2ccc(NC(=S)NC(=O)c3ccc(Cl)cc3)cc2)CC1	VIM-2 inhibitor 27 (no result: MIN6 prolif)
O=C1c2cccc3cccc(c23)C(=O)N1CCN1CCN(C(=S)Nc2ccccc2)CC1	VIM-2 inhibitor 7.8
CC1=Nc2cc(C(=O)N3CCCC3)ccc2Sc2ccc(C)cc21	none
O=C(Cc1ccc(-n2c(=O)c3ccccc3n(Cc3ccccc3Cl)c2=O)cc1)NCC1CCCO1 (stereo not drawn)	IMP-1 inh 4.8
Cc1noc(C)c1COc1ccccc1C(=O)NCCOc1ccccc1	none (no result: IMP-1 inh, VIM-2 inhibitor)
O=C(CN1C(=O)S/C(=C/c2cccn2-c2ccc(O)cc2)C1=O)N1CCCC1	VIM-2 inhibitor 9.0
Cc1ccccc1Oc1nc2ccccn2c(=O)c1/C=C(\C#N)C(=O)Nc1c(C)n(C)n(-c2ccccc2)c1=O	none
COc1cccc2c1C(=O)c1c(O)c3c(c(O)c1C2=O)C[C@@](O)(C(=O)CO)C[C@@H]3O[C@H]1C[C@H](N)[C@@H](O)[C@H](C)O1	none (no result: IMP-1 inh, VIM-2 inhibitor)
